Molecules are shown by their SMILES. The source made the active and inactive calls. The rule behind the calls is not given here.

Data set [1] deals with Muscle tissue. In words: Drug metabolism in Sprague-Dawley rat muscle assessed as salicyluric acid formation at 300 mg/kg, po administered for 14 days followed by 7 day washout cycle measured on day 21. The conditions noted are these: in vivo. The class given is ADME, organism-based.
Data set [2] deals with Rattus norvegicus. The experiment in a line: Cmax in Sprague-Dawley rat assessed as salicylate-linker metabolite N-(2-aminoethyl)-2-hydroxy-benzamide at 300 mg/kg, po measured up to 24 hrs post dose. Type of data set: ADME, organism-based. Also noted: dose 300 mg/kg, route oral. The conditions noted are these: in vivo. In a few lines:
(§1)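 Single oral dose of 300 mg/kg to Sprague Dawley rats. Plasma collected at 0, 0.5, 1, 2, 4, 8 and 24 hr. Analytes were the parent, the salicylate-linker and linker-DHA metabolites, salicylic acid and salicyluric acid; Cmax and AUClast derived.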

In data set [3] the test system is Rattus norvegicus. In words: AUClast in Sprague-Dawley rat assessed as salicylate-linker metabolite N-(2-aminoethyl)-2-hydroxy-benzamide at 300 mg/kg, po measured up to 24 hrs post dose. Also noted: time < 24 hr, dose 300 mg/kg, route oral. The conditions noted are these: in vivo. Type of data set: ADME, organism-based. In a few lines: as §1
Data set [4] is described as follows: Drug metabolism in Sprague-Dawley rat epididymal fat assessed as salicylic acid formation at 300 mg/kg, po administered for 7 days measured 4 hrs post dose on day 7. Type of data set: ADME, organism-based, Epididymal fat pad. The conditions noted are these: in vivo. In a few lines:
(§2)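 Male Sprague Dawley rats, groups of 4, dosed orally at 300 mg/kg once daily for 14 days. Animals killed on days 1, 3, 7 and 14, with plasma, brain, epididymal fat, liver and muscle taken 4 hr after dosing. Parent, salicylic acid and salicyluric acid were measured.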

In data set [5] the test system is Plasma. The experiment in a line: Drug metabolism in Sprague-Dawley rat plasma assessed as salicyluric acid formation at 300 mg/kg, po administered for 7 days measured 4 hrs post dose on day 7. The settings on record: in vivo. The class given is ADME, organism-based. In a few lines: as §2
For data set [6], the system named is Intestine. The experiment in a line: Drug metabolism in Sprague-Dawley rat intestine assessed as niacin formation at 300 mg/kg, qd administered through oral gavage for 7 days measured 2 hrs post last dose by LC/MS/MS analysis. The settings on record: in vivo. The class given is ADME, organism-based.
The test system of data set [7] is Plasma. The experiment in a line: Drug metabolism in Sprague-Dawley rat plasma assessed as nicotinuric acid formation at 300 mg/kg, qd administered through oral gavage for 7 days measured 2 hrs post last dose by LC/MS/MS analysis. The class given is ADME, organism-based. The settings on record: in vivo.
In data set [8] the test system is Liver. In words: Drug metabolism in Sprague-Dawley rat liver assessed as nicotinuric acid formation at 300 mg/kg, qd administered through oral gavage for 7 days measured 2 hrs post last dose by LC/MS/MS analysis. The class given is ADME, organism-based. The conditions noted are these: in vivo.
In data set [9] the test system is Intestine. In words: Drug metabolism in Sprague-Dawley rat intestine assessed as nicotinuric acid formation at 300 mg/kg, qd administered through oral gavage for 7 days measured 2 hrs post last dose by LC/MS/MS analysis. The class given is ADME, organism-based. The settings on record: in vivo.
Data set [10] concerns Liver. The experiment in a line: Drug metabolism in Sprague-Dawley rat liver assessed as niacin linker metabolite N-(2-aminoethyl)nicotinamide formation at 300 mg/kg, qd administered through oral gavage for 7 days measured 2 hrs post last dose by LC/MS/MS analysis. The class given is ADME, organism-based. The conditions noted are these: in vivo.
In data set [11] the target is T1, Sterol regulatory element-binding protein 2 (Homo sapiens) (UniProt Q12772).
T1 sequence (whole entry): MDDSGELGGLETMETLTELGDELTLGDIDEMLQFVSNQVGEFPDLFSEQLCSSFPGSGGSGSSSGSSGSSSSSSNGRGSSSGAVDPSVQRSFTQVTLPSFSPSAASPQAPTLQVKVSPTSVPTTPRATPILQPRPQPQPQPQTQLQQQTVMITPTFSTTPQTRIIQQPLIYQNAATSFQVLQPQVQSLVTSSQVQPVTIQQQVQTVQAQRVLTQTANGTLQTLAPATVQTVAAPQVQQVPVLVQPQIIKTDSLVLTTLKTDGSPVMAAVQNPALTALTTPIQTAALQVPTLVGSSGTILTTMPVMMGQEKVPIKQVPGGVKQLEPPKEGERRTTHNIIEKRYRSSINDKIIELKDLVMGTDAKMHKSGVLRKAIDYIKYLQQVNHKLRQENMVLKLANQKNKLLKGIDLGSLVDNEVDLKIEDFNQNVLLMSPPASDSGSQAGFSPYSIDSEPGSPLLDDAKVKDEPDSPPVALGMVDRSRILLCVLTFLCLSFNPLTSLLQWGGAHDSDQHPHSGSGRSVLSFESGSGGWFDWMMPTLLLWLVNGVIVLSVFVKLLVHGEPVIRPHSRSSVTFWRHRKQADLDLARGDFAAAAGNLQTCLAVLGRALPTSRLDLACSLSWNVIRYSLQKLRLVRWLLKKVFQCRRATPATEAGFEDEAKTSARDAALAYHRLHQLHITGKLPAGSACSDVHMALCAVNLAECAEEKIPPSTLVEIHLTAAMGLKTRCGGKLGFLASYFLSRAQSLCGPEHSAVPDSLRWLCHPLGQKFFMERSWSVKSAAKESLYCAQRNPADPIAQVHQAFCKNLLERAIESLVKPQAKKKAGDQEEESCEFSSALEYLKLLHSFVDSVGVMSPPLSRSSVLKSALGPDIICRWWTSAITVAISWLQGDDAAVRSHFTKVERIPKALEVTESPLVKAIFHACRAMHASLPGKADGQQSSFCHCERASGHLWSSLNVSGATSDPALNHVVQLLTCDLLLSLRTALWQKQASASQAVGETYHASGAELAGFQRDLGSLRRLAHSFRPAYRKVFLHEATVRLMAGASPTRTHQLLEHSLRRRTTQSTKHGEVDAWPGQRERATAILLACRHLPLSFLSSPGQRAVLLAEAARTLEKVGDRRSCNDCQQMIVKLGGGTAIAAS
The experiment in a line: Inhibition of SREBP2 maturation in human HepG2 cells at 25 uM after overnight incubation by immunoblot analysis in the presence of atorvastatin. Type of data set: cell-based. In a few lines:
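Human HepG2 cells incubated with compound (25 and 50 µM), alone or together with 10 µM atorvastatin; mature SREBP-2 protein level assessed.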
A general note: In western blotting, separated proteins are transferred to a membrane and probed.

The subject of data set [12] is HepG2. In words: Inhibition of ApoB secretion in human HepG2 cells after 16 hrs by ELISA. The class given is functional, cell-based.
Data set [13] has as its system Plasma. In words: Metabolic stability in mouse plasma at 5 uM up to 2 hrs by LC-MS-MS analysis. The class given is ADME, cell-free. In a few lines:
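Plasma from each species diluted to 50% with 0.05 M PBS pH 7.4 and prewarmed to 37 °C; compound added at 5 µM final (from DMSO stock diluted in MeOH); triplicate incubations at 37 °C, sampled at 0, 30, 60, 120 min, quenched with acetonitrile containing internal standard, centrifuged, analysed by LC/MS/MS.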

With `CC/C=C\C/C=C\C/C=C\C/C=C\C/C=C\C/C=C\CCC(=O)NCCNC(=O)c1ccccc1O` [EDASALONEXENT], the Drug metabolism entry is “metabolite_notdetected” in data set [1], 65.03 ng/g in data set [4] and 764.41 ng/mL in data set [5]. The maximum concentration (Cmax) in data set [2] is 484 ng/mL. For the same compound, in data set [3], the AUClast is 2611 ng·h/mL.

With `CC/C=C\C/C=C\C/C=C\C/C=C\C/C=C\CCCC(=O)NCCNC(=O)c1cccnc1`, the Drug metabolism turned out to be 279 ng/g in data set [6]; 3220 ng/mL in [7]; 1356 ng/g in [8]; 1387 ng/g in data set [9]; 10910 ng/g in data set [10]. The inhibition entry in [11] was “Active”. In data set [12], the inhibition entry is “Dose-dependent effect”. Also, in data set [12] (HepG2, 16 h), the midpoint of inhibition, the IC50, lay at 27 µM. Further, the Stability entry in data set [13] is on record as “Stable”.

By Cmax is commonly meant the peak of the concentration-time curve. The IC50 is the concentration needed to halve the response being measured. Low readings indicate higher potency, high ones lower potency.
